Data reported in ChEMBL document CHEMBL1142571, “Antiprotozoal compounds from Psorothamnus polydenius” (J Nat Prod, 2005).
In brackets after ≈: the same amount, converted by molar mass.

Assays:
Leishmania donovani = experiment: Antileishmanial activity against Leishmania donovani MHOM/SD/62/1S-CL2D axenic amastigotes after 3 days by tetrazolium dye method; type: functional, organism-based; details: 72 h
In short: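 L. donovani amastigote-like parasites grown axenically were exposed to compounds for three days. Viability was read with the tetrazolium-based CellTiter reagent.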

[1] = system: Trypanosoma brucei brucei; experiment: Antitrypanosomal activity against blood stream-form of Trypanosoma brucei brucei MITat1.2 after 72 hrs by MTT assay; type: functional, organism-based
In short: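 Late-log bloodstream-form T. b. brucei in HMI-9 were incubated with or without compound for 72 h at 37 °C under 5% CO2. MTT (25 µL of a 5 mg/mL stock) was added for 2 h, then 10% SDS in 50% aqueous DMF for 3-4 h. OD was read at 570 nm, and IC50 is 50% growth inhibition versus untreated control.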

Vero = experiment: Cytotoxicity against african green monkey Vero cells after 72 hrs by cell-titer assay; type: cell-based; details: Chlorocebus sabaeus
In short: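 Vero cells (1000/well) in Eagle's MEM with Earle's salts, penicillin/streptomycin and 10% FBS were seeded with serial compound dilutions for 72 h at 37 °C under 5% CO2. CellTiter reagent was then added for 12-14 h, and absorbance was read at 490 nm.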

J774.A1 = experiment: Cytotoxicity against mouse J774A1 cells after 72 hrs by cell-titer assay; type: cell-based; details: J774.A1, 72 h
In short: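 J774 A.1 macrophages (5000/well) in DMEM with penicillin/streptomycin and 10% FBS were seeded with serial compound dilutions for 72 h at 37 °C under 5% CO2. Viability was read by CellTiter, with 12-14 h color development and absorbance at 490 nm.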

Leishmania mexicana [2] = experiment: Antileishmanial activity against Leishmania mexicana MNYC/BZ/62/M379 infected in C57BL/6 mouse peritoneal macrophages assessed as reduction in infection at 12.5 ug/ml after 72 hrs relative to control; type: functional; parameters: scale not given: the % may be the effect or the level left
In short: (§1)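 Mouse peritoneal macrophages were infected with promastigotes in supplemented DMEM on chamber slides for 24 h at 33 °C under 5% CO2. They were washed with HBSS and given serial drug dilutions for 72 h. Cells were then methanol-fixed and stained with 0.04% Giemsa for 35 min. At least 200 cells per sample were counted under oil immersion, and the value is the % decrease in infected macrophages versus untreated wells.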

Leishmania mexicana [3] = experiment: Antileishmanial activity against Leishmania mexicana MNYC/BZ/62/M379 infected in C57BL/6 mouse peritoneal macrophages assessed as reduction in infection at 6.3 ug/ml after 72 hrs relative to control; type: functional; parameters: scale not given: the % may be the effect or the level left; in short: as §1
Leishmania mexicana [4] = experiment: Antileishmanial activity against Leishmania mexicana MNYC/BZ/62/M379 infected in C57BL/6 mouse peritoneal macrophages assessed as reduction in infection at 25 ug/ml after 72 hrs relative to control; type: functional; parameters: scale not given: the % may be the effect or the level left; in short: as §1
[5] = Selectivity for Leishmania donovani MHOM/SD/62/1S-CL2D axenic amastigotes over african green monkey Vero cells
Leishmania mexicana [6] = experiment: Antileishmanial activity against Leishmania mexicana MNYC/BZ/62/M379 infected in C57BL/6 mouse peritoneal macrophages assessed as reduction in infection at 3.1 ug/ml after 72 hrs relative to control; type: functional; parameters: scale not given: the % may be the effect or the level left; in short: as §1
Leishmania mexicana [7] = experiment: Antileishmanial activity against Leishmania mexicana MNYC/BZ/62/M379 infected in C57BL/6 mouse peritoneal macrophages assessed as reduction in infection at 0.116 ug/ml after 72 hrs relative to control; type: functional; parameters: scale not given: the % may be the effect or the level left; in short: as §1
Leishmania mexicana [8] = experiment: Antileishmanial activity against Leishmania mexicana MNYC/BZ/62/M379 infected in C57BL/6 mouse peritoneal macrophages assessed as reduction in infection at 0.029 ug/ml after 72 hrs relative to control; type: functional; parameters: scale not given: the % may be the effect or the level left; in short: as §1
Leishmania mexicana [9] = experiment: Antileishmanial activity against Leishmania mexicana MNYC/BZ/62/M379 infected in C57BL/6 mouse peritoneal macrophages assessed as reduction in infection at 0.014 ug/ml after 72 hrs relative to control; type: functional; parameters: scale not given: the % may be the effect or the level left; in short: as §1
Leishmania mexicana [10] = experiment: Antileishmanial activity against Leishmania mexicana MNYC/BZ/62/M379 infected in C57BL/6 mouse peritoneal macrophages assessed as reduction in infection at 50 ug/ml after 72 hrs relative to control; type: functional; parameters: scale not given: the % may be the effect or the level left; in short: as §1

Row | Structure (SMILES) | IC50 (Leishmania donovani) | IC50 [1] | IC50 (Vero) | IC50 (J774.A1) | Activity (Leishmania mexicana [2]) | Activity (Leishmania mexicana [3]) | Activity (Leishmania mexicana [4]) | Ratio IC50 [5] | Activity (Leishmania mexicana [6]) | Activity (Leishmania mexicana [7]) | Activity (Leishmania mexicana [8]) | Activity (Leishmania mexicana [9]) | Activity (Leishmania mexicana [10])
1 | COc1c(C)c(O)c(C)c(O)c1C(=O)/C=C/c1ccccc1O | 7.5 mg/L (≈ 23.9 µM) | 6.8 mg/L (≈ 21.6 µM) | 13.3 mg/L (≈ 42.3 µM) | 9.3 mg/L (≈ 29.6 µM) | 96% | 34% |  | 1.8 | 6% |  |  |  | 
2 | C[C@@H]1[C@H](O)[C@@H](C)/C=C/C=C/C=C/C=C/C=C/C=C/C=C/[C@H](O[C@@H]2O[C@H](C)[C@@H](O)[C@H](N)[C@@H]2O)C[C@@H]2O[C@](O)(C[C@@H](O)C[C@@H](O)[C@H](O)CC[C@@H](O)C[C@@H](O)CC(=O)O[C@H]1C)C[C@H](O)[C@H]2C(=O)O [AMPHOTERICIN B] |  |  |  |  |  |  |  |  |  | 95% | 85% | 59% | 
3 | COc1c(C)c(O)c(C)c(O)c1C(=O)/C=C/c1ccccc1 | 5 mg/L (≈ 16.8 µM) | 6.3 mg/L (≈ 21.1 µM) | 12.9 mg/L (≈ 43.2 µM) | 7.7 mg/L (≈ 25.8 µM) | 96% | 61% |  | 2.6 | 28% |  |  |  | 

More lines, main results first:

Row | IC50 (Leishmania donovani) | IC50 [1] | Structure (SMILES) | IC50 (Vero) | IC50 (J774.A1) | Activity (Leishmania mexicana [2]) | Activity (Leishmania mexicana [3]) | Activity (Leishmania mexicana [4]) | Ratio IC50 [5] | Activity (Leishmania mexicana [6]) | Activity (Leishmania mexicana [7]) | Activity (Leishmania mexicana [8]) | Activity (Leishmania mexicana [9]) | Activity (Leishmania mexicana [10])
4 | 1.4 mg/L (≈ 4.11 µM) | 0.007 mg/L (≈ 0.0206 µM) | N=C(N)c1ccc(OCCCCCOc2ccc(C(=N)N)cc2)cc1 [PENTAMIDINE] | > 50 mg/L | 12.9 mg/L (≈ 37.9 µM) |  |  |  |  |  |  |  |  | 
5 | > 100 mg/L | 28.9 mg/L (≈ 102 µM) | Cc1c(O)c(C)c2c(c1O)C(=O)C[C@@H](c1ccccc1)O2 [DEMETHOXYMATTEUCINOL] | > 50 mg/L | > 50 mg/L |  |  |  |  |  |  |  |  | 
6 | 7.5 mg/L (≈ 24.2 µM) | 21.6 mg/L (≈ 69.6 µM) | COC1=C(C)C(=O)C(C)(C)C(=O)/C1=C1\C=Cc2ccccc2O1 [DALRUBONE] | 44.5 mg/L (≈ 143 µM) | 30.1 mg/L (≈ 97 µM) | 41% | 1% | 97% | 5.9 |  |  |  |  | 
7 |  | 0.193 mg/L (≈ 0.149 µM) | Cc1ccc(C(=O)Nc2ccc(S(=O)(=O)O)c3cc(S(=O)(=O)O)cc(S(=O)(=O)O)c23)cc1NC(=O)c1cccc(NC(=O)Nc2cccc(C(=O)Nc3cc(C(=O)Nc4ccc(S(=O)(=O)O)c5cc(S(=O)(=O)O)cc(S(=O)(=O)O)c45)ccc3C)c2)c1 [SURAMIN] |  |  |  |  |  |  |  |  |  |  | 
8 | 25 mg/L (≈ 86.7 µM) | 25 mg/L (≈ 86.7 µM) | O=C1C[C@@H](c2ccc(O)c(O)c2)Oc2cc(O)cc(O)c21 [ERIODICTYOL] | 36.5 mg/L (≈ 127 µM) | 32.8 mg/L (≈ 114 µM) | 30% |  | 55% |  |  |  |  |  | 76%
